# Measurements from ChEMBL document CHEMBL1148725, “2,2,2-Trichloro-N-({2-[2-(dimethylamino)ethyl]-1,3-dioxo-2,3-dihydro-1H-benzo[de]isoquinolin- 5-yl}carbamoyl)acetamide (UNBS3157), a novel nonhematotoxic naphthalimide derivative with potent antitumor activity” (J Med Chem, 2007).
# pIC50: −log10 of the molar value.
# Experiments:
# Mus musculus [1] = test: Hematotoxicity in B6D2F1 mouse assessed as platelet count at 10 mg/kg, po; assay type: organism-based; design: dose 10 mg/kg, route oral; settings: in vivo
# Mus musculus [2] = test: Hematotoxicity in B6D2F1 mouse assessed as platelet count at 20 mg/kg, po; assay type: organism-based; design: dose 20 mg/kg, route oral; settings: in vivo
# Mus musculus [3] = test: Hematotoxicity in B6D2F1 mouse assessed as RBC count at 5 mg/kg, po; assay type: organism-based; design: dose 5 mg/kg, route oral; settings: in vivo
# [4] = Antiproliferative activity against Hs683 cells after 72 hrs by MTT assay; assay type: functional, cell-based, Homo sapiens, Hs 683
# Outline: (§1)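 Cells cultured with each compound for three days; growth then read by the MTT colorimetric assay and reported as IC50 (µM).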
# [5] = Antiproliferative activity against U373MG cells after 72 hrs by MTT assay; assay type: functional, cell-based, Homo sapiens, U-373MG ATCC; outline: as §1
# HCT-15 = test: Antiproliferative activity against HCT15 cells after 72 hrs by MTT assay; assay type: functional, cell-based, Homo sapiens; outline: as §1
# LoVo = test: Antiproliferative activity against LoVo cells after 72 hrs by MTT assay; assay type: functional, cell-based, Homo sapiens; outline: as §1
# A549 = test: Antiproliferative activity against A549 cells after 72 hrs by MTT assay; assay type: functional, cell-based, Homo sapiens; outline: as §1
# MCF7 = test: Antiproliferative activity against MCF7 cells after 72 hrs by MTT assay; assay type: functional, cell-based, Homo sapiens; settings: Homo sapiens, MCF7, 72 h; outline: as §1
# [6] = Toxicity in ip dosed B6D2F1 mouse; assay type: organism-based; settings: in vivo
# Outline: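 Acute MTD was set by a single i.p. dose to groups of three healthy female B6D2F1 mice, at 2.5, 5, 10, 20, 40, 80 and 160 mg/kg. The MTD is the dose just below the lowest dose that killed at least one mouse.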
# L1210 [7] = test: Antitumor activity in L1210 cells xenografted B6D2F1 mouse at 5 mg/kg, ip relative to control; assay type: functional; settings: route intraperitoneal
# Outline: (§2)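 Mice grafted with L1210 leukaemia cells on day 0, then dosed i.p. four times weekly on days 1-4 and 8-11. Five mice per group. Outcome is %T/C, the median survival of treated over control. Kruskal-Wallis test followed by Dunn comparisons against control.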
# L1210 [8] = test: Antitumor activity in L1210 cells xenografted B6D2F1 mouse at 10 mg/kg, ip relative to control; assay type: functional; settings: route intraperitoneal; outline: as §2
# L1210 [9] = test: Antitumor activity in L1210 cells xenografted B6D2F1 mouse at 20 mg/kg, ip relative to control; assay type: functional; settings: route intraperitoneal; outline: as §2
# L1210 [10] = test: Antitumor activity in L1210 cells xenografted B6D2F1 mouse at 40 mg/kg, ip relative to control; assay type: functional; settings: route intraperitoneal; outline: as §2
# L1210 [11] = test: Antitumor activity in L1210 cells xenografted B6D2F1 mouse at 2.5 mg/kg, ip relative to control; assay type: functional; settings: route intraperitoneal; outline: as §2
# Mus musculus [12] = test: Hematotoxicity in B6D2F1 mouse assessed as platelet count at 5 mg/kg, iv; assay type: organism-based; design: dose 5 mg/kg, route intravenous; settings: in vivo
# Mus musculus [13] = test: Hematotoxicity in B6D2F1 mouse assessed as platelet count at 10 mg/kg, iv; assay type: organism-based; design: dose 10 mg/kg, route intravenous; settings: in vivo
# Mus musculus [14] = test: Hematotoxicity in B6D2F1 mouse assessed as WBC count at 10 mg/kg, iv; assay type: organism-based; design: dose 10 mg/kg, route intravenous; settings: in vivo
# Mus musculus [15] = test: Hematotoxicity in B6D2F1 mouse assessed as RBC count at 5 mg/kg, iv; assay type: organism-based; design: dose 5 mg/kg, route intravenous; settings: in vivo
# Mus musculus [16] = test: Hematotoxicity in B6D2F1 mouse assessed as RBC count at 10 mg/kg, iv; assay type: organism-based; design: dose 10 mg/kg; settings: in vivo
# Mus musculus [17] = test: Hematotoxicity in B6D2F1 mouse assessed as WBC count at 5 mg/kg, iv; assay type: organism-based; design: dose 5 mg/kg, route intravenous; settings: in vivo
# Mus musculus [18] = test: Hematotoxicity in B6D2F1 mouse assessed as platelet count at 5 mg/kg, po; assay type: organism-based; design: dose 5 mg/kg, route oral; settings: in vivo
# Mus musculus [19] = test: Hematotoxicity in B6D2F1 mouse assessed as RBC count at 10 mg/kg, po; assay type: organism-based; design: dose 10 mg/kg, route oral; settings: in vivo
# Mus musculus [20] = test: Hematotoxicity in B6D2F1 mouse assessed as RBC count at 20 mg/kg, po; assay type: organism-based; design: dose 20 mg/kg, route oral; settings: in vivo
# Mus musculus [21] = test: Hematotoxicity in B6D2F1 mouse assessed as WBC count at 5 mg/kg, po; assay type: organism-based; design: dose 5 mg/kg, route oral; settings: in vivo
# Mus musculus [22] = test: Hematotoxicity in B6D2F1 mouse assessed as WBC count at 10 mg/kg, po; assay type: organism-based; design: dose 10 mg/kg, route oral; settings: in vivo
# Mus musculus [23] = test: Hematotoxicity in B6D2F1 mouse assessed as WBC count at 20 mg/kg, po; assay type: organism-based; design: dose 20 mg/kg, route oral; settings: in vivo
# [24] = Antitumor activity against mouse MXT-HI cells xenografted in B6D2F1 mouse at 20 mg/kg, ip relative to control; assay type: functional; settings: route intraperitoneal
# Outline: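 MXT-HI mammary adenocarcinoma grafted s.c. onto female B6D2F1 mice. Dosing i.p., five injections weekly for three weeks from day 14 post-graft. Nine mice per group. Tumour surface area measured, and survival expressed as %T/C, the ratio of treated to control median survival time.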
# Mus musculus [25] = test: Toxicity in B6D2F1 mouse at 40 mg/kg, ip; assay type: organism-based; design: dose 40 mg/kg, route intraperitoneal; settings: in vivo
# L1210 [26] = test: Antitumor activity in L1210 cells xenografted B6D2F1 mouse at 80 mg/kg, ip relative to control; assay type: functional; settings: route intraperitoneal; outline: as §2
# L1210 [27] = test: Antitumor activity in L1210 cells xenografted B6D2F1 mouse at 120 mg/kg, ip relative to control; assay type: functional; settings: route intraperitoneal; outline: as §2
# Mus musculus [28] = test: Toxicity in B6D2F1 mouse at 120 mg/kg, ip; assay type: organism-based; design: dose 120 mg/kg, route intraperitoneal; settings: in vivo
# Outline: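 Healthy female B6D2F1 mice, 10 per group, dosed i.p. in DMSO/saline (5:95 v/v) three times weekly for five weeks at two levels set relative to MTD; sacrificed 3 days after final dose; platelet, RBC and WBC counted by Coulter counter.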
# Mus musculus [29] = test: Hematotoxicity in ip dosed B6D2F1 mouse assessed as decrease in platelet count; assay type: organism-based; settings: in vivo
# Outline: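 Healthy female B6D2F1 mice, 10 per group, dosed i.p. three times weekly for five weeks at two dose levels set relative to MTD. Vehicle DMSO/saline 5:95 v/v. Killed 3 days after the last dose; blood platelet, RBC and WBC counts taken with a Coulter counter.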
compound,measurement,setting,value
CN(C)CCN1C(=O)c2cccc3cc(N)cc(c23)C1=O [AMONAFIDE],Activity,Mus musculus [1],916 10^3 /uL
same,Activity,Mus musculus [2],806 10^3 /uL
same,Activity,Mus musculus [3],9.82 10^6 /uL
same,pIC50,[4]; hs 683,5.41
same,pIC50,[5]; u-373mg atcc,5.46
same,pIC50,HCT-15; hct-15,5.28
same,pIC50,LoVo; lovo,5.57
same,pIC50,A549; a549,5.42
same,pIC50,MCF7,5.24
same,MTD,[6],40 mg/kg
same,Activity,L1210 [7],140%
same,Activity,L1210 [8],122%
same,Activity,L1210 [9],121%
same,Activity,L1210 [10],49%
same,Activity,L1210 [11],109%
same,Activity,Mus musculus [12],461 10^3 /uL
same,Activity,Mus musculus [13],390 10^3 /uL
same,Activity,Mus musculus [14],3.07 10^3 /uL
same,Activity,Mus musculus [15],8.59 10^6 /uL
same,Activity,Mus musculus [16],9.54 10^6 /uL
same,Activity,Mus musculus [17],3.33 10^3 /uL
same,Activity,Mus musculus [18],892 10^3 /uL
same,Activity,Mus musculus [19],10.05 10^6 /uL
same,Activity,Mus musculus [20],9.54 10^6 /uL
same,Activity,Mus musculus [21],3.26 10^3 /uL
same,Activity,Mus musculus [22],3.06 10^3 /uL
same,Activity,Mus musculus [23],2.93 10^3 /uL
same,Activity,[24],143%
same,Activity,Mus musculus [25],Toxic
CN(C)CCN1C(=O)c2cccc3cc(/N=C\c4cc5c(cc4[N+](=O)[O-])OCO5)cc(c23)C1=O,pIC50,"[4]; Homo sapiens, Hs 683, 72 h",< 5.00
same,pIC50,"[5]; Homo sapiens, U373 MG, 72 h",5.30
same,pIC50,"HCT-15; Homo sapiens, HCT-15, 72 h",< 5.00
same,pIC50,"LoVo; Homo sapiens, LoVo, 72 h",< 5.00
same,pIC50,"A549; Homo sapiens, A549, 72 h",< 5.00
same,pIC50,MCF7,< 5.00
same,MTD,[6],> 160 mg/kg
same,Activity,L1210 [8],215%
same,Activity,L1210 [9],195%
same,Activity,L1210 [10],278%
same,Activity,L1210 [26],>300%
same,Activity,L1210 [27],40%
same,Activity,Mus musculus [28],Toxic
same,Activity,Mus musculus [29],Toxic
COc1ccc(CC(=O)Nc2cc3c4c(cccc4c2)C(=O)N(CCN(C)C)C3=O)cc1,pIC50,"[4]; Homo sapiens, Hs 683, 72 h",5.38
same,pIC50,"[5]; Homo sapiens, U373 MG, 72 h",5.57
same,pIC50,"HCT-15; Homo sapiens, HCT-15, 72 h",5.55
same,pIC50,"LoVo; Homo sapiens, LoVo, 72 h",5.89
same,pIC50,"A549; Homo sapiens, A549, 72 h",5.49
same,pIC50,MCF7,5.66
same,MTD,[6],10 mg/kg
same,Activity,L1210 [8],107%
